Arrestin-AP2 inh – human beta-arrestin and AP2 interaction inhibition; FITC-arrestin peptide / GST-AP2 beads, flow cytometry; AP2 beta2 appendage carries R879A mutation; inhibition, % at 10 µM; hit rate 0.31% among 340,000; AID 504490;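 active means inhibition above a set limit, near 3 SD of compounds lacking own fluorescence, cut at about 54% in these data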;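 further: plate controls were DMSO wells for no effect and 5 µM unlabelled arrestin peptide for full effect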
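Measured by: flow cytometry, FL1 (488/535 nm); Material: AP2 appendage R879A on GSH beads; Evaluation: percent response; Timing: pre-incubation 12 min, peptide binding 1 h, room temperature; Also added: 50 nM FITC-arrestin peptide; Medium: PBS with 0.05% Tween 20 and 0.1% BSA.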
PLCg1 inh – blocks human PLC-gamma1 enzyme activity; AID 720700; inhibition, % at 12.2 µM; P19174; hit rate 0.84% among 370,000; purified PLC-gamma1, fluorogenic substrate, fluorescence
PLC-beta3 inh – blocks human PLC-beta3 enzyme activity | Purified PLC-beta3, fluorogenic substrate, fluorescence | inhibition, % at 12.2 µM | hit rate 0.18% among 370,000; in the data active means inhibition above about 11%;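 further: 0% = median of compound wells on plate and 100% = full blocker control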
Target sequence (Q01970 whole entry, looked up): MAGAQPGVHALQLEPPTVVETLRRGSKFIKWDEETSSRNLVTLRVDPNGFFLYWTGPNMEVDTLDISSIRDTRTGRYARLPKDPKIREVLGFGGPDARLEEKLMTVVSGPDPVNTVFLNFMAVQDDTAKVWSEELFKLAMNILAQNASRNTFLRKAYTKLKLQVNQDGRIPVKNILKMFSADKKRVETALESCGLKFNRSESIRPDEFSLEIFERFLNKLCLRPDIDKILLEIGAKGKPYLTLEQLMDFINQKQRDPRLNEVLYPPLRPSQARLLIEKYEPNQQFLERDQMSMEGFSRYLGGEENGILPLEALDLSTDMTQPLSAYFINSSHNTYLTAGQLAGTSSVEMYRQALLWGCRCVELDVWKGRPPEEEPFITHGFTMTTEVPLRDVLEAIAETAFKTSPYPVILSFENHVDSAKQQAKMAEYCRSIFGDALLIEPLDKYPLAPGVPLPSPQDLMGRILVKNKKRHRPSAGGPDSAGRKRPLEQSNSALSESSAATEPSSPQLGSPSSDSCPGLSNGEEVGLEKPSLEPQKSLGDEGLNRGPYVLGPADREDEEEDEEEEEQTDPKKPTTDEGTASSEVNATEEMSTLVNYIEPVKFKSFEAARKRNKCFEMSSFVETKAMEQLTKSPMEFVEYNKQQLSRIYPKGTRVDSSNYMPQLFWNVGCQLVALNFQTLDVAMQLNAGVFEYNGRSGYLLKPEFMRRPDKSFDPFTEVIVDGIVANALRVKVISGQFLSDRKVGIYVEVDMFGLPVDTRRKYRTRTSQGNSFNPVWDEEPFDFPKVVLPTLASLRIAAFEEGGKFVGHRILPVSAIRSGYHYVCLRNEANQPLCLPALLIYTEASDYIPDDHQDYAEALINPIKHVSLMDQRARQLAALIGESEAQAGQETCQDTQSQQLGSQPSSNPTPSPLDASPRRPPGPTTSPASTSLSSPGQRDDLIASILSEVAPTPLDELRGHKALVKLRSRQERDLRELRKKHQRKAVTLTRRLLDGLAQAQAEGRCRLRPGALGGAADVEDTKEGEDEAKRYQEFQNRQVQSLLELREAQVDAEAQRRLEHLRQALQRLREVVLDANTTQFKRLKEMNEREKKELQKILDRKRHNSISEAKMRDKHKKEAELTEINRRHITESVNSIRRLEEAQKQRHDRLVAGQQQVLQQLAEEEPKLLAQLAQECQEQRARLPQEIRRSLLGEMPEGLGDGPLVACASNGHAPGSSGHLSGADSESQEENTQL
procasp3 activ – activators of human procaspase-3. P42574. recombinant procaspase-3 D3A, Ac-DEVD-pNA absorbance 405 nm. activation, % at 8.5 µM. hit rate 0.11% among 330,000. AID 463141;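 active means activation above the mean of all tested compounds plus 3 SD, cut at about 21% in these data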;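 further: 0% = DMSO alone and 100% = DMSO wells spiked with extra 5 µM PC-3 D3A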
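Assay system: Procaspase-3 D3A mutant, all three cleavage aspartates alanine. Buffer or medium: Zinc-free HEPES saline buffer with Triton X-100. Times: 1 h compound preincubation, 2 h substrate hydrolysis at 25 °C. Measured by: 405 nm absorbance of p-nitroaniline, reads at 0 and 120 min. Read-out basis: percent activation relative to control range. Replicates: singlicate.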
sPLA2-III inh – Inhibits HGIII-sPLA2 liposome hydrolysis, primary screen | Q9NZ20 | QFRET BODIPY PC-A2 liposome hydrolysis, fluorescence | inhibition, % at 12.2 µM | hit rate 0.56% among 370,000;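 active means inhibition above mean plus 3 SD of compounds lying within the high and low control bounds, cut at about 19% in these data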;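 further: 0% = median of test compound wells and 100% = no enzyme DMSO wells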
procasp7 counter – activates human procaspase-7, counter-screen for procaspase-3 activators; P55210; hit rate 0.093% among 330,000; activation, % at 8.5 µM; recombinant procaspase-7, Ac-DEVD-pNA absorbance 405 nm; D23A/D198A/D206A triple mutant, cannot self-cleave; scale: DMSO 0, 5 µM enzyme 100;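 active means percent activation above the screen-wide mean plus 3 SD, cut at about 25% in these data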
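System: Uncleavable procaspase-7 mutant enzyme; Amount: 2 µM procaspase-7 mutant as dispensed; Schedule: 1 h compound preincubation, 2 h substrate cleavage, 25 °C; Measured by: 405 nm absorbance of p-nitroaniline; Evaluation: percent activation from buffer-corrected 0–120 min absorbance change; Control set: low DMSO alone, high DMSO plus 5 µM PC-7.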
PLCg1 ctr – inhibits human PLC-gamma1 in PLC-beta3 counter-screen. inhibition, % at 12.3 µM. shares compounds with PLCg1 inh. AID 743258. hit rate 3.1% among 3,300. purified PLC-gamma1, fluorogenic substrate, fluorescence
PLCbeta3 conf – confirmation of human PLC-beta3 inhibitors; shares compounds with PLCg1 inh; hit rate 1% among 3,300; purified PLC-beta3, fluorogenic substrate fluorescence; AID 743261; inhibition, % at 12.3 µM; in the data active means inhibition above about 11%
hGIII sPLA2 conf – human GIII-sPLA2 inhibition, confirmation. hit rate 34% among 2,000. AID 743280. recombinant hGIII-sPLA2, BODIPY PC-A2 QFRET fluorescence. shares compounds with sPLA2-III inh. inhibition, % at 12.2 µM;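 active means mean inhibition across triplicates above the hit cutoff set in the earlier primary screen, cut at about 19% in these data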;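 further: 0% = enzyme with DMSO and 100% = DMSO wells lacking enzyme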
535nm interf – 535nm fluorescence interference, HGIII-sPLA2 counter-screen. shares compounds with sPLA2-III inh. BODIPY FL product fluorescence interference, QFRET. inhibition, % at 12.2 µM. hit rate 8.5% among 2,000;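 active means average inhibition above the solvent-only control mean plus 3 SD, cut at about 6% in these data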;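 further: 0% = DMSO with substrate plus product and 100% = DMSO with substrate alone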
535nm interf DR – interferes with 535nm fluorescence in dose response counter-screen; shares compounds with sPLA2-III inh; BODIPY FL product fluorescence interference, cell-free; IC50, µM; 240 tested, under 10 active; AID 743455;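 active means IC50 at or below 10 µM; inactive means IC50 above 10 µM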
Numbers without * were called inactive; . = no result given. Shown are actives, neighbours in structure and some others; about 1.9% of the full set was active somewhere. Unless noted, no stated cut-off is given here; in the data, active means inhibition above about 9.5%; inactive means the rest.

SMILES	Arrestin-AP2 inh	PLCg1 inh	PLC-beta3 inh	procasp3 activ	sPLA2-III inh	procasp7 counter	hGIII sPLA2 conf	535nm interf	others
O=C(NN1C(=O)c2ccccc2NC1c1ccccn1)c1ccc([N+](=O)[O-])cc1 (stereo not given)	10.7	5.3	-1.4	2.3	24.9*	7.9	8.8	-4.8
O=C(NNC(=S)Nc1ccc(Cl)cc1Cl)c1ccc(N2CCOCC2)c([N+](=O)[O-])c1	-6.6	4.2	0.2	-4.0	24.1*	-19.4	28.4*	12.4*
Cc1ccccc1-c1nnc2n1N=C(c1ccc(O)c(O)c1)CS2	.	1.5	-2.0	.	-6.1	.	.	.
Cc1cccc(C)c1NC(=O)C(c1ccnc2ccccc12)n1c(=O)c(-c2ccccc2)nc2ccccc21 (stereo not given)	.	-58.7	-78.1	.	11.2	.	.	.
CCCc1ccc(Oc2cc(NN3CCCCC3)c([N+](=O)[O-])cc2[N+](=O)[O-])cc1	20.0	-1.0	-1.0	-5.1	0.5	-0.3	.	.
CC(=O)N(C)c1ccc(N=Nc2c(C)[nH]n(C(N)=S)c2=O)cc1	-4.3	1.6	4.8	0.8	6.7	-1.8	.	.
CCN(C(=O)COC(=O)c1ccc(Sc2ncn[nH]2)c([N+](=O)[O-])c1)c1ccccc1C	.	1.9	4.5	.	-29.1	.	.	.
CCn1cc(CNC(=O)c2c(-c3c(Cl)cccc3Cl)noc2C)c(C)n1	19.5	-1.2	1.7	-10.1	20.6*	7.2	0.5	-1.2
COc1ccc(C(CCNCc2ccc(OC(C)C)cc2)c2ccccc2OC)cc1 (stereo not given)	-3.1	5.8	4.5	6.9	-4.7	-2.8	.	.
CC(=NNC(=S)Nc1cccc(Cl)c1)c1ccccn1	7.1	-0.3	-2.0	.	20.1*	.	38.5*	3.7
COc1ccc(/C=N/NC(=O)c2ccc3c(c2)OCCO3)cc1[N+](=O)[O-]	0.7	10.6*	-2.7	-7.5	24.1*	8.1	7.0	-3.0	PLCg1 ctr=-10.1;PLCbeta3 conf=-2.7
CC(C)(C)c1cc(-c2n[nH]c(=S)n2-c2ccc(Cl)cc2)n[nH]1	-19.6	-2.7	-7.7	-9.8	20.8*	-31.3	27.0*	4.1
O=C(CCn1nnc(-c2cccs2)n1)N1CCCC1	.	-0.1	5.4	.	2.8	.	.	.
COC(=O)c1cc(-c2cccc(C(F)(F)F)c2)c(=O)n2c1CCC2	.	-8.1	-19.0	.	10.9	.	.	.
O=[N+]([O-])c1ccc(N/N=C/c2cccc(O)c2O)c(S(=O)(=O)N2CCOCC2)c1	36.2	14.6*	-5.1	-12.6	30.8*	-12.8	39.1*	15.3*	PLCg1 ctr=-3.9;PLCbeta3 conf=-4.8
COC(=O)[C@]12C[C@H](CC(=O)N3CCC(c4ccccc4)CC3)C(=O)N(Cc3ccc(Cl)cc3Cl)C1=C[C@H](C1CCCC1)O[C@@H]2C	.	0.7	0.5	.	3.0	.	.	.
CC(C)(CO)Cc1cc(C(C)(C)C)c(O)c(C(C)(C)C)c1	0.4	11.0*	3.8	-2.2	19.9*	-4.0	-1.6	-9.3	PLCg1 ctr=-6.7;PLCbeta3 conf=-3.8
CCC(CO)N=CC1=C(O)CC(C)(C)CC1=O (stereo not given)	-11.2	0.8	9.5	2.1	6.4	1.1	.	.
CN(CC(=O)Nc1ccc(F)cc1)C(=O)C1CC(=O)N(Cc2ccccc2)C1 (stereo not given)	-4.4	0.1	2.1	1.5	5.0	-8.9	.	.
Cc1ccc(F)cc1NC(=S)NCCc1ccccc1	3.6	10.7*	3.2	-3.5	21.7*	7.1	20.1*	-5.3	PLCg1 ctr=-2.3;PLCbeta3 conf=-0.8
COc1ccc(C(=O)NC(=S)Nc2cccc(NC(=O)c3ccco3)c2)cc1[N+](=O)[O-]	-2.7	13.2*	5.0	-2.7	27.6*	-0.5	9.7	1.7	PLCg1 ctr=-0.6;PLCbeta3 conf=1.3
Cn1c(CSCc2ccc(Cl)cc2)n[nH]c1=S	10.2	-0.7	-1.1	-2.9	19.6*	-11.1	18.3	-2.7
CCCCNCc1nc2ccccc2c(=O)[nH]1	-17.9	6.5	2.4	3.1	26.9*	3.1	15.1	-2.0
CN(CCc1ccccn1)C(=O)c1ccc2c(c1)ncn2C1CCCCC1	.	1.8	2.7	.	3.4	.	.	.
CCN(CC)c1ccc(NC(=O)CSc2nc3ccccc3c(=O)n2-c2ccc(C)cc2)cc1	.	11.8*	8.5	.	28.2*	.	30.4*	-11.4	PLCg1 ctr=-6.6;PLCbeta3 conf=-3.9;535nm interf DR=>122
SMILES	Arrestin-AP2 inh	PLCg1 inh	PLC-beta3 inh	procasp3 activ	sPLA2-III inh	procasp7 counter	hGIII sPLA2 conf	535nm interf	others
CC1CCC(NC(=O)C(NS(=O)(=O)c2cccc3nsnc23)C(C)C)CC1 (stereo not given)	-1.0	11.1*	-2.7	2.5	86.5*	5.2	-4.5	-7.2	PLCg1 ctr=2.6;PLCbeta3 conf=2.1
Cc1ccc(/C=C/C(=O)O)cc1S(=O)(=O)NCC1CCCO1 (stereo not given)	-8.5	0.7	0.4	2.9	1.4	-5.4	.	.
COCCNC(=O)/C(C#N)=C/c1c(N2CC(C)OC(C)C2)nc2ccccn2c1=O (stereo not given)	5.9	-131.6	-125.9	-7.2	20.7*	-3.1	2.8	-8.5
CCN(CC(=O)Nc1ccc(OC)cc1)C(=O)CCS(=O)(=O)c1ccc(C)cc1	0.8	2.6	5.0	0.6	6.0	0.0	.	.
Cc1onc(-c2ccccc2)c1NC(=O)N(CCC#N)Cc1ccccc1	25.8	2.5	4.4	3.6	13.1	8.6	.	.
COc1ccc(NC(=O)c2cc3c(Cl)nc4ccccc4c3s2)cc1OC	-0.9	0.6	3.8	-1.3	0.8	2.9	.	.
Cc1ccccc1NC(=O)NNC(=O)c1ccc2ccccc2c1O	32.6	-71.6	-112.8	-0.9	38.5*	-6.4	28.5*	1.2	535nm interf DR=>122
CC1CN(c2ccc([N+](=O)[O-])c(NCCOc3ccccc3)c2)CCN1 (stereo not given)	1.0	7.7	11.2*	1.5	39.1*	-11.2	10.4	-25.3	PLCg1 ctr=-0.2;PLCbeta3 conf=1.0
COc1ccccc1C(=O)N(Cc1ccc(Cl)cc1)C1CCS(=O)(=O)C1 (stereo not given)	-3.1	3.5	-5.0	-6.4	-0.3	13.2	.	.
Cc1cccc(OCCCC(=O)Nc2ccc(N(C)C)cc2)c1	27.5	-2.6	-2.1	-1.3	10.2	-12.0	.	.
CC(=O)N1CCc2cc(S(=O)(=O)CCC(=O)Nc3ccc4c(c3)OCCO4)ccc21	2.5	2.0	-0.4	6.2	-0.6	5.8	.	.

Assay outcomes (PubChem BioAssay)
